Experimental data reported in ChEMBL document CHEMBL1811868, “Structure-activity relationship of 2-hydroxy-2-aryl-2,3-dihydro-imidazo[1,2-a]pyrimidinium salts and 2N-substituted 4(5)-aryl-2-amino-1H-imidazoles as inhibitors of biofilm formation by Salmonella Typhimurium and Pseudomonas aeruginosa” (Bioorg Med Chem, 2011).
Active and inactive are the calls of the source. No rule for the calls is given here.

How the values were obtained:
Salmonella typhimurium [1] = test: Antimicrobial activity against Salmonella Typhimurium ATCC 14028 assessed as inhibition of biofilm formation after 24 hrs by spectrophotometry; type: functional, organism-based, Salmonella enterica subsp. enterica serovar Typhimurium; settings: for IC50: Salmonella enterica, ATCC 14028, 24 h
Procedure, shortened: (§1)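 Static peg-lid biofilm prevention assay. Twofold serial dilutions in TSB diluted 1/20, 2–3 repeats per compound. Overnight S. Typhimurium ATCC14028 (LB-grown) or P. aeruginosa PA14 (TSB-grown) cultures were diluted 1:100, giving ~10^6 cells/well, then incubated 24 h at 25 °C without shaking. Pegs were PBS-washed, stained 30 min with 0.1% crystal violet, extracted with 30% acetic acid and read at OD570. IC50 was fitted from the concentration gradient.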

Pseudomonas aeruginosa [2] = test: Antimicrobial activity against Pseudomonas aeruginosa PA14 assessed as inhibition of biofilm formation after 24 hrs by spectrophotometry; type: functional, organism-based; settings: PA14, 24 h; procedure, shortened: as §1
Salmonella typhimurium [3] = test: Antimicrobial activity against Salmonella Typhimurium ATCC 14028 assessed as inhibition of planktonic cell growth at IC50 after 24 hrs by […]; type: functional, organism-based; settings: Salmonella enterica subsp. enterica serovar Typhimurium
Procedure, shortened: (§2)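 Planktonic growth was followed by Bioscreen growth curves, not by crystal violet. Overnight cultures were diluted 1:200 in TSB 1/20 and received compound serially diluted in DMSO or EtOH, in triplicate, with solvent controls. Plates were shaken at 25 °C for at least 24 h, reading A600 every 15 min.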

Pseudomonas aeruginosa [4] = test: Antimicrobial activity against Pseudomonas aeruginosa PA14 assessed as inhibition of planktonic cell growth at IC50 after 24 hrs by […]; type: functional, organism-based; procedure, shortened: as §2

| IC50 (Salmonella typhimurium [1]) [µM] | IC50 (Pseudomonas aeruginosa [2]) [µM] | Structure (SMILES) | inhibition (INH) (Salmonella typhimurium [1]) [%] | growth inhibition (GI) (Salmonella typhimurium [3]) | growth inhibition (GI) (Pseudomonas aeruginosa [4]) |
| --- | --- | --- | --- | --- | --- |
| 14.7 | 15.1 | CCCCCCCCN1c2nccc[n+]2C[C@@]1(O)c1cccc2ccccc12 |  |  |  |
| 211 | 41.5 | CC(C)(C)N1c2nccc[n+]2C[C@@]1(O)c1ccc([N+](=O)[O-])cc1 |  |  |  |
| 540 | > 400 | CC(C)N1c2nccc[n+]2C[C@@]1(O)c1ccccc1 |  |  |  |
| > 800 | > 400 | CN1c2nccc[n+]2C[C@@]1(O)c1ccccc1 |  |  |  |
| > 400 | 3.1 | CCCCCCCCNc1ncc(-c2ccc(F)cc2)[nH]1 |  |  |  |
| 102 | 406 | CCCCCCN1c2nccc[n+]2C[C@@]1(O)c1ccccc1 |  |  |  |
| 278 | 565 | CCCCCN1c2nccc[n+]2C[C@@]1(O)c1ccccc1 |  |  |  |
| 1.9 | > 800 | CCCCCCCCNc1ncc(-c2ccc(Br)cc2)[nH]1 |  |  |  |
| 8.8 | 14.4 | O=[N+]([O-])c1ccc([C@]2(O)C[n+]3cccnc3N2C23CC4CC(CC(C4)C2)C3)cc1 |  |  |  |
| > 800 | > 800 | CCCCCCCCCCCCCCN1c2nccc[n+]2C[C@@]1(O)c1ccc(Cl)cc1 |  |  |  |
| 400 | > 800 | CCCCCCCCNc1ncc(-c2ccc(OC)cc2)[nH]1 | 50 |  |  |
| 7 | 15.7 | CCCCCCCCN1c2nccc[n+]2C[C@@]1(O)c1ccc(Cl)cc1 |  | Active | Active |
| 20 |  | CCCCCCCCCCN1c2nccc[n+]2C[C@@]1(O)c1ccc(F)cc1 |  |  |  |
| 698 | > 400 | CN1c2nccc[n+]2C[C@@]1(O)c1ccc([N+](=O)[O-])cc1 |  |  |  |
| 125 | 20.4 | O=[N+]([O-])c1ccc([C@]2(O)C[n+]3cccnc3N2C2CC2)cc1 |  |  |  |
| 6.7 | 36.9 | CCCCCCCN1c2nccc[n+]2C[C@@]1(O)c1ccc(Cl)cc1 |  |  |  |
| > 800 | 261 | CC(C)Nc1ncc(-c2ccccc2)[nH]1 |  |  |  |
| 82.7 | 179 | O[C@@]1(c2ccc(Cl)cc2)C[n+]2cccnc2N1C1CC1 |  |  |  |
| 9.9 | 22.3 | CCCCCCCCCCN1c2nccc[n+]2C[C@@]1(O)c1ccc([N+](=O)[O-])cc1 |  | Active | Active |
| 579 | > 800 | CCN1c2nccc[n+]2C[C@@]1(O)c1ccc([N+](=O)[O-])cc1 |  |  |  |
| 13.2 | 36.5 | CCCCCCCCN1c2nccc[n+]2C[C@@]1(O)c1ccc(SC)cc1 |  |  |  |
| 8.3 | 26.8 | CCCCCCCCCN1c2nccc[n+]2C[C@@]1(O)c1ccccc1 |  | Active | Active |
| 51.3 | 83.3 | CCCCCCCCCCN1c2nccc[n+]2C[C@@]1(O)c1ccc(Cl)cc1 |  | Active | Active |
| 54.7 | 12.4 | CCCCCCN1c2nccc[n+]2C[C@@]1(O)c1ccc([N+](=O)[O-])cc1 |  | Active | Active |
| 7.6 |  | CCCCCCCCN1c2nccc[n+]2C[C@@]1(O)c1ccc(F)cc1 |  |  |  |
|  | 10.5 | c1ccc2c(-c3cnc(NCc4ccc5c(c4)OCO5)[nH]3)cccc2c1 |  |  |  |

| IC50 (Salmonella typhimurium [1]) [µM] | IC50 (Pseudomonas aeruginosa [2]) [µM] | Structure (SMILES) | inhibition (INH) (Salmonella typhimurium [1]) [%] | growth inhibition (GI) (Salmonella typhimurium [3]) | growth inhibition (GI) (Pseudomonas aeruginosa [4]) |
| --- | --- | --- | --- | --- | --- |
| 1820 |  | CN1c2nccc[n+]2C[C@@]1(O)c1ccc(F)cc1 |  |  |  |
| > 800 | > 800 | COc1cccc(CNc2ncc(-c3ccc(-c4ccc(-c5ccccc5)cc4)cc3)[nH]2)c1 |  |  |  |
| 6.6 | 12.1 | CCCCCCCCN1c2nccc[n+]2C[C@@]1(O)c1ccc([N+](=O)[O-])cc1 |  | Active | Active |
| 131 | 289 | CC(C)CN1c2nccc[n+]2C[C@@]1(O)c1ccccc1 |  |  |  |
| 160 |  | CNc1ncc(-c2ccc(O)cc2)[nH]1 |  |  |  |
| > 400 | 12.5 | CCCCCCNc1ncc(-c2ccc(F)cc2)[nH]1 |  |  |  |
| 410 | > 400 | CCCCN1c2nccc[n+]2C[C@@]1(O)c1ccccc1 |  |  |  |
| 66.6 | 456 | Fc1ccc(-c2cnc(NCc3ccc4c(c3)OCO4)[nH]2)cc1 |  | inactive |  |
| 702 | > 800 | CCCCNc1ncc(-c2ccc([N+](=O)[O-])cc2)[nH]1 |  |  |  |
| 12.6 | 22.7 | O[C@@]1(c2ccc(Cl)cc2)C[n+]2cccnc2N1C1CCCCCCC1 |  | Active | Active |
| 23.4 | 25.5 | CCCCCCCN1c2nccc[n+]2C[C@@]1(O)c1ccccc1 |  | Active | Active |
| 84.2 | 191 | O[C@@]1(c2ccccc2)C[n+]2cccnc2N1C1CCCCCC1 |  | inactive | inactive |
| 602 |  | CNc1ncc(-c2ccc(F)c(F)c2)[nH]1 |  |  |  |
| > 400 | 1.6 | CCCCCCCCNc1ncc(-c2ccc(Cl)cc2)[nH]1 |  |  |  |
| 238 | > 800 | CCCCCCCCNc1ncc(-c2cccc3ccccc23)[nH]1 | 50 |  |  |
| 466 | 192 | CC(C)N1c2nccc[n+]2C[C@@]1(O)c1ccc([N+](=O)[O-])cc1 |  |  |  |
| 9.8 | 14.4 | CCCCCCCCN1c2nccc[n+]2C[C@@]1(O)c1ccccc1 |  | Active | Active |
| 7.1 |  | CCCCCCCCN1c2nccc[n+]2C[C@@]1(O)c1ccc(Cl)c(Cl)c1 |  |  |  |
| 5.6 | 6.8 | O[C@@]1(c2ccc(Cl)cc2)C[n+]2cccnc2N1C1CCCCCCCCCCC1 |  | Active | Active |
| 225 | 170 | CN1c2nccc[n+]2C[C@@]1(O)c1ccc(Cl)cc1 |  |  |  |
| 13.7 | 79.8 | CCCCCCN1c2nccc[n+]2C[C@@]1(O)c1ccc(Cl)cc1 |  |  |  |
| 18.6 |  | CCCCCCCCCCN1c2nccc[n+]2C[C@@]1(O)c1ccc(OC)cc1 |  | Active |  |
| 316 | > 800 | CCCCCCCCCCCCCN1c2nccc[n+]2C[C@@]1(O)c1ccc(Cl)cc1 |  |  |  |
| 212 |  | O[C@@]1(c2ccccc2)C[n+]2cccnc2N1Cc1ccccc1 |  |  |  |
| 121 | 372 | O[C@@]1(c2ccc(Cl)cc2)C[n+]2cccnc2N1C1CCC1 |  |  |  |
| > 800 | 25 | Clc1ccc(-c2cnc(NC3CCCCC3)[nH]2)cc1 |  |  |  |

| IC50 (Salmonella typhimurium [1]) [µM] | IC50 (Pseudomonas aeruginosa [2]) [µM] | Structure (SMILES) | inhibition (INH) (Salmonella typhimurium [1]) [%] | growth inhibition (GI) (Salmonella typhimurium [3]) | growth inhibition (GI) (Pseudomonas aeruginosa [4]) |
| --- | --- | --- | --- | --- | --- |
| 293 | 145 | CCCCN1c2nccc[n+]2C[C@@]1(O)c1ccc([N+](=O)[O-])cc1 |  |  |  |
| 118 | > 800 | CCCCCCCCNc1ncc(-c2ccc(Cl)c(Cl)c2)[nH]1 | 50 |  |  |
| 163 |  | CCCCN1c2nccc[n+]2C[C@@]1(O)c1ccc(F)cc1 |  |  |  |
| 32.4 |  | CCCCCCCCCCN1c2nccc[n+]2C[C@@]1(O)c1ccc(Cl)c(Cl)c1 |  |  |  |
| 53.7 |  | O[C@@]1(c2ccc3c(c2)OCO3)C[n+]2cccnc2N1Cc1ccc2c(c1)OCO2 |  | inactive |  |
| 174 |  | O=[N+]([O-])c1ccc([C@]2(O)C[n+]3cccnc3N2Cc2ccccc2)cc1 |  |  |  |
| 90.1 |  | CCCCN1c2nccc[n+]2C[C@@]1(O)c1ccc(Br)cc1 |  |  |  |
| 15 | 29.9 | CCCCCCCCCCN1c2nccc[n+]2C[C@@]1(O)c1ccccc1 |  | Active | Active |
| > 800 | > 800 | COc1ccc(CNc2ncc(-c3ccc([N+](=O)[O-])cc3)[nH]2)cc1 |  |  |  |
| 171 | 104 | CCNc1ncc(-c2ccc([N+](=O)[O-])cc2)[nH]1 |  |  |  |
| < 6.3 | 5.4 | O=[N+]([O-])c1ccc([C@]2(O)C[n+]3cccnc3N2C2CCCCCCCCCCC2)cc1 |  | Active | Active |
| > 800 |  | CCCCCCCCCNc1ncc(-c2ccc(Cl)cc2)[nH]1 |  |  |  |
| 322 | 192 | CC(C)CN1c2nccc[n+]2C[C@@]1(O)c1ccc([N+](=O)[O-])cc1 |  |  |  |
| > 400 | 6.3 | CCCCCNc1ncc(-c2ccc(Cl)cc2)[nH]1 |  |  |  |
| 10.5 |  | CCCCCCCCN1c2nccc[n+]2C[C@@]1(O)c1ccc(OC)cc1 |  |  |  |
| > 800 | > 800 | COc1cccc(CNc2ncc(-c3ccc(Cl)c(Cl)c3)[nH]2)c1 |  |  |  |
| 52.8 | 336 | CCCCCCCCN1c2nccc[n+]2C[C@@]1(O)c1ccc(-c2ccc(-c3ccccc3)cc2)cc1 |  |  |  |
| 122 | > 800 | CCCCCCCCCCCCN1c2nccc[n+]2C[C@@]1(O)c1ccc(Cl)cc1 |  |  |  |
| 314 |  | CCCCN1c2nccc[n+]2C[C@@]1(O)c1ccc(OC)cc1 |  |  |  |
| 31 | 215 | CCCCCCCCN1c2nccc[n+]2C[C@@]1(O)c1ccc(-c2ccc([N+](=O)[O-])cc2)cc1 |  |  |  |
| 60.3 | 99.9 | CCCCCCCCN1c2nccc[n+]2C[C@@]1(O)c1ccc(S(C)(=O)=O)cc1 |  |  |  |
| 564 |  | CN1c2nccc[n+]2C[C@@]1(O)c1cccc([N+](=O)[O-])c1 |  |  |  |
| 493 | > 400 | O[C@@]1(c2ccccc2)C[n+]2cccnc2N1C1CCC1 |  |  |  |
| 110 |  | COc1ccc(CN2c3nccc[n+]3C[C@@]2(O)c2ccc(Br)cc2)cc1 |  |  |  |
